LMPTP inh – LMPTP phosphatase inhibitors, primary screen, biochemical, fluorescence intensity, uHTS; recombinant LMPTP-A, OMFP fluorogenic substrate; inhibition, % at 20 µM; 360,000 compounds, 0.22% hits; AID 651560, 2012;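 active = compounds that cut the enzyme signal by at least half of the control window in the single-dose screen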;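 note: plate controls were DMSO wells with enzyme plus substrate for no effect and substrate without enzyme for full effect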
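Test system: LMPTP-A phosphatase enzyme; input: 0.625 nM LMPTP-A final; reagent: OMFP substrate, 400 µM final; compound dosing: 20 µM single dose, 3% DMSO; incubation: 50 min dark incubation at room temperature; measured by: endpoint fluorescence intensity from OMFP dephosphorylation; measure: % inhibition relative to no-enzyme and uninhibited control wells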
STEP inh – STEP phosphatase inhibitors, primary screen, biochemical, fluorescence intensity, uHTS | Tyrosine-protein phosphatase non-receptor type 5 (Homo sapiens), P54829 | recombinant STEP, OMFP fluorogenic substrate | inhibition, % at 20 µM | 360,000 compounds, 0.25% hits;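 active = inhibition at 20 µM, scaled per plate between control wells, above about 37%, limit read from the data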;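 note: 0% = DMSO with enzyme and substrate and 100% = substrate only without enzyme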
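System: isolated STEP enzyme; schedule: 20 min enzyme reaction at room temperature, protected from light; medium: Bis-Tris buffer pH 6.0, 2.5 mM DTT, 0.005% Tween 20; signal: fluorescence, 480/540 nm; dosing: single compound dose of 20 µM, 1% DMSO final; also added: OMFP substrate, 25 µM final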
SUMO1-SIM PPI – modulators of SUMO1 protein-protein interactions, primary screen, biochemical, uHTS. Small ubiquitin-related modifier 1 (Homo sapiens), P63165. 360,000 compounds, 0.33% hits. inhibition, % at 20 µM. SUMO1 binding to a labelled peptide, TR-FRET, 1 h; in the data active = inhibition above about 37%
DNMT1 block – human DNMT1 methyltransferase inhibitors, primary screen, biochemical, molecular beacon, fluorescence, HinP1I cleavage, uHTS; DNA (cytosine-5)-methyltransferase 1 (Homo sapiens), P26358; inhibition (reported as % activation of signal), % at 10 µM; 360,000 compounds, 0.83% hits; AID 588458, 2011; in the data active = inhibition above about 50%
GRK2 inh – compounds blocking aptamer binding on GRK2 – biochemical, human GRK2, bead flow cytometry, HTS, primary screen; AID 488847, 2010; inhibition of aptamer binding, % at 10 µM; Beta-adrenergic receptor kinase 1 (Homo sapiens), P25098; FAM-aptamer displacement from GRK2; 330,000 compounds, 0.59% hits;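 active = inhibition of aptamer binding above 40%, roughly 3 SD of noise, on plates passing a quality check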;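 note: median bead fluorescence of bound FAM aptamer so fluorescent compounds give negative values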
Target sequence (P25098 whole entry, looked up): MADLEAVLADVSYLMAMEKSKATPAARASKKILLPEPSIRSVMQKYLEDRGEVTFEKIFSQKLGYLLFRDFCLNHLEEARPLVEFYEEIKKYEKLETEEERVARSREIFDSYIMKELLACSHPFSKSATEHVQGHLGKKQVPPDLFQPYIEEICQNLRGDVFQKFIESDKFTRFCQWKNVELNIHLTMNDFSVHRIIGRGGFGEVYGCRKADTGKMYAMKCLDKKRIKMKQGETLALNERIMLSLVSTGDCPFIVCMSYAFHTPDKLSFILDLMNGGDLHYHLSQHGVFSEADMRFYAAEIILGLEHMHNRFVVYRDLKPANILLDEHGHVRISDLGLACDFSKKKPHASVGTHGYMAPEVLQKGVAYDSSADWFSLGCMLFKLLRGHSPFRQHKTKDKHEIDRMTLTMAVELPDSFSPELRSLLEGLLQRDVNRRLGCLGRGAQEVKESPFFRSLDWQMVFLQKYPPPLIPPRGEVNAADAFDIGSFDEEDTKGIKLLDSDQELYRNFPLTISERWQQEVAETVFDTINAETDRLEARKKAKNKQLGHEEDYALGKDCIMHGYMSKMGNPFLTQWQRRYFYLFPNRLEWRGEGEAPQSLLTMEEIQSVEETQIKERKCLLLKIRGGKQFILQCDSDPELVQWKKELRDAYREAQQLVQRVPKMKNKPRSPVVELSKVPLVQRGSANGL
Scp1 inh – Scp-1 phosphatase inhibitors, primary screen, biochemical, colorimetric, uHTS | Recombinant Scp1, phosphopeptide, malachite green phosphate absorbance | AID 493091, 2011 | inhibition, % at 20 µM | 340,000 compounds, 0.88% hits | Carboxy-terminal domain RNA polymerase II polypeptide A small phosphatase 1 (Homo …;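 active = inhibition above about 50% at 20 µM, limit read from the data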;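 note: plate controls were DMSO wells with enzyme for no effect and wells lacking enzyme for full effect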
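Test system: SCP-1 phosphatase catalytic domain, residues 76-261; measured by: colorimetric phosphate reagent with accelerator and stabiliser, absorbance at 630 nm; timing: enzyme reaction 45 min at room temperature, colour 5 min, stabilisation 30 min; also added: Phosphorylated 17-residue peptide substrate; compound dosing: one concentration, 20 µM, with 1.0% DMSO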
The depositor's hits bear a star; nt = not tested or not shown. In the library only some 2.1% were active in any assay of this set; here they are far more common.

SMILES	LMPTP inh	STEP inh	SUMO1-SIM PPI	DNMT1 block	GRK2 inh	Scp1 inh
C[C@H](CO)N1C[C@H](C)[C@@H](CN(C)S(=O)(=O)c2ccccc2)Oc2ccc(NC(=O)c3ccncc3)cc2C1=O	1	2	4	3	1	7
N=C(N)c1ccc(OCCCCCOc2ccc(C(=N)N)cc2)cc1	58*	-3	-65	20	0	-9
N#C/C(=C/C1=C(N2CCOCC2)C(=C/c2ccc(Cl)cc2)/CC1)C(=O)Nc1ccccc1F	14	5	-37	38	nt	-10
CC(C)(C)c1ccc(C2CC2C(=O)N/N=C\c2cc3ccccc3nc2Cl)cc1 (stereo not given)	2	0	-2	-4	0	-12
COc1ccccc1-c1cc(NC=O)c2ncc(-c3cccc(C(F)(F)F)c3)n2c1	6	0	-30	-12	nt	nt
CCOC(=O)c1cccc(NC(=S)N2CCN(c3ncc4c(=O)c(C(=O)O)cn(CC)c4n3)CC2)c1	70*	6	3	1	0	-7
COc1cc(F)ccc1-c1cc(C(=O)Nc2ccc(NC(C)=O)cc2)[nH]n1	1	-1	63*	0	nt	nt
CC(Cc1c[nH]c2ccccc12)C(=O)O (stereo not given)	0	5	-2	73*	21	66*
O=c1[nH]nc(CNc2ccc(O)cc2)c2ccccc12	13	-1	55*	6	4	6
O=Cc1coc2c(ccc3ccccc32)c1=O	nt	nt	nt	nt	80*	nt
O=C(c1cccc(C(F)(F)F)c1)N1CCc2c([nH]c3ccccc23)C1C(F)(F)F (stereo not given)	2	-3	10	-3	4	-20
C#CCOCCOCCOCCNc1nc(N2CCN(C(=O)CCCCCCCCCCNC(=O)[C@H]([C@@H](C)CC)n3cc(CCCCN=C(N)N)nn3)CC2)nc(N2CCN(C(=O)CCCCCCCCCCNC(=O)[C@H](CO)n3cc(CCCCCN)nn3)CC2)n1	6	14	47*	-81	4	35
NC(=O)c1cc(S(=O)(=O)NCc2ccccc2)cs1	-2	-1	2	-1	4	0
c1ccc(-c2nc(NCCCn3ccnc3)c3ccccc3n2)cc1	57*	1	6	1	1	14
COC(=O)C1=C(C)N(Cc2ccccc2)C(=NCCc2cccnc2)N[C@H]1c1ccc(Br)cc1	3	-1	-10	13	0	57*
CC1(c2ccc(Cl)cc2Cl)NC(=O)N(CC(=O)Nc2ccc3[nH]c(=O)[nH]c3c2)C1=O (stereo not given)	0	3	54*	-1	0	-7
CC(NNC(=S)N1CCCCCC1)c1ccc2ccccc2n1 (stereo not given)	-1	1	3	2	nt	nt
O=C1Nc2c(Cl)cccc2C1=O	1	4	-2	-23	nt	nt
CC(=O)Nc1sc2c(c1-c1nc3ccccc3s1)CN(C(C)C)CC2	0	-4	-18	78*	7	-4
CCc1cc2c(cc3c(=O)n(CC(=O)NCCCN4CCCCCC4)nc(CC)n32)s1	7	2	-51	-1	0	-2
Cc1cc(NC(=O)c2cc(C)on2)no1	0	-3	1	1	0	3
NC(CCC(=O)NC(CS)C(=O)NCC(=O)O)C(=O)O (stereo not given)	1	0	9	-1	nt	-9
CC(C)(CN1CCN(C(c2ccccc2)c2ccccc2)CC1)NS(=O)(=O)c1ccccc1	3	1	5	-1	4	-12
CC(C)(C)[C@@H]1COC(=O)[C@H](Cc2ccc(F)cc2)CC/C=C\C[C@@H](CC(=O)NCCO)C(=O)N1	14	0	14	-1	0	-5
CCOC(=O)C1=C(C)N=c2sc(=Cc3ccc(OCC(=O)O)cc3)c(=O)n2C1c1ccc(SC)cc1 (stereo not given)	65*	94*	107*	89*	nt	nt
SMILES	LMPTP inh	STEP inh	SUMO1-SIM PPI	DNMT1 block	GRK2 inh	Scp1 inh
Cc1ccc(Nc2cc(C)c3c(O)cccc3n2)cc1C	67*	5	9	-16	0	2
C#CCN1C(=O)S/C(=C\c2ccc(-c3ccc(Cl)c(C(=O)O)c3)o2)C1=O	0	14	-1	14	12	38
Cc1ccc(C(=O)Nc2c(C)cc(-c3ccccc3)oc2=O)cc1	1	2	2	-8	2	13
COc1ccc(Nc2cc(C)c3c(O)cccc3n2)cc1	79*	-3	-1	-14	0	-4
O=Cc1ccnc(-c2ccc(OC(=O)c3ccco3)cc2)n1	1	3	56*	-8	2	-9
COc1ccc(S(=O)(=O)c2c(N)n(Cc3ccco3)c3nc4ccccc4nc23)cc1	49*	7	41*	98*	0	49
O=C(CSc1nnc(CNC(=O)c2ccccc2)o1)NCc1ccco1	-2	-1	4	0	7	7
Cc1cc(C(=O)Nc2ccncc2)c2ccccc2n1	0	1	-1	0	0	-5
CC(C(=O)Nc1ccc(C#N)cc1)N(C)CC(=O)N(C)c1c(N)n(Cc2ccccc2)c(=O)[nH]c1=O (stereo not given)	-1	-4	46*	4	0	-10
COc1ccc(NC(=O)C2(C)CCCN(C(C)C)C2)cc1OC (stereo not given)	-1	1	5	-1	nt	nt
Cc1cc(C)c(C)c(S(=O)(=O)N2CCCN(C)CC2)c1C	-3	-3	2	0	3	-2
COc1cc(NC(=O)CN2CCN(C(=O)c3ccco3)CC2)c(C)cc1[N+](=O)[O-]	0	-1	-12	2	nt	nt
S=c1[nH]nc(-c2cc(-c3ccccc3)n[nH]2)n1/N=C/c1ccc(Br)s1	28	3	61*	28	0	0
O=C(CSc1nnc(CNC(=O)c2ccccc2F)o1)NC1CCCCC1	0	-2	38*	4	4	-2
COc1ccc(/C=N/Nc2cc(C)nc3ccccc23)cc1	62*	4	-54	27	0	3
O=C(CSc1cccc[n+]1[O-])Nc1cc([N+](=O)[O-])ccc1Cl	-2	-2	-23	6	0	-3
Cc1ccccc1Nc1cc(C)c2c(O)cccc2n1	67*	-1	0	0	1	-16
COc1ccc(CCNC(=O)CN2c3cccc4cccc(c34)S2(=O)=O)cc1OC	1	0	-14	-1	0	-6

Source: PubChem (several laboratories)
